These results are taken from ChEMBL document CHEMBL4428106, “Synthesis, biological evaluation and molecular docking study of N-arylbenzo[d]oxazol-2-amines as potential α-glucosidase inhibitors” (Bioorg Med Chem, 2016).

Experiment [1] in a line: Inhibition of baker's yeast alpha-glucosidase using p-nitrophenyl-alpha D-glucopyranoside as substrate preincubated for 15 mins followed by substrate addition measured after 30 mins by spectrophotometric analysis. Set-up: species or system Saccharomyces cerevisiae. An outline of the steps:
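Enzyme 0.1 U/mL preincubated with test compounds at various concentrations (DMSO, final 5% v/v) in 0.1 M phosphate buffer pH 6.8, 37 C, 15 min; 1.25 mM p-nitrophenyl α-D-glucopyranoside then added, 30 min at 37 C; absorbance read at 405 nm. DMSO-only control; triplicates. % inhibition = (1-∆Asample/∆Acontrol)*100; IC50 = concentration giving 50% inhibition.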

The nature of experiment [2]: Non-competitive inhibition of baker's yeast alpha-glucosidase using p-nitrophenyl-alpha D-glucopyranoside as substrate preincubated for 15 mins followed by substrate addition measured after 30 mins by Lineweaver-Burk plot analysis. Set-up: species or system Saccharomyces cerevisiae. An outline of the steps:
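Kinetics: inhibitor at 0, 10, 20, 30, 40 and 50 μM against p-nitrophenyl α-D-glucopyranoside at 0.25, 0.5, 1 and 2 mM. Inhibition type assigned from Lineweaver-Burk plots (changes in Vmax and Km); Ki estimated from replot of slope versus inhibitor concentration.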

The test system of experiment [3] is Saccharomyces cerevisiae. Kind of experiment: Potency index, ratio of acarbose IC50 to compound IC50 for baker's yeast alpha-glucosidase.

Consider `CCOc1ccc(Nc2nc3ccccc3o2)cc1`, for which the IC50 in experiment [1] was > 200 µM.
In turn, `CCOc1ccccc1Nc1nc2ccccc2o1` showed an IC50 in experiment [1] of 65 µM.
On the same count and under the same terms, the same measure for `Clc1ccc(Nc2nc3ccccc3o2)c(Cl)c1`: 44.4 µM.
Regarding `Cc1cccc(Nc2nc3ccccc3o2)c1`, the IC50 in experiment [1] is > 200 µM.
The same measure, in the same setting: under `Cc1ccccc1Nc1nc2ccccc2o1` stands > 200 µM.
Compound `c1ccc(Oc2ccc(Nc3nc4ccccc4o3)cc2)cc1` yielded a concentration for half-maximal inhibition (IC50) in experiment [1] of 32.5 µM. This compound also displayed a Ki in experiment [2] of 31.3 µM. In experiment [3], the Ratio IC50 turned out to be 25.
Turning to `c1ccc(Nc2nc3ccccc3o2)cc1`, in experiment [1], the concentration for half-maximal inhibition (IC50) was > 200 µM.
Still for that read-out and setting: under `COc1ccc(Nc2nc3ccccc3o2)cc1` stands > 200 µM.
The same measure, in the same setting: the same measure for `Fc1ccc(Nc2nc3ccccc3o2)cc1`: 68.4 µM; for `Clc1ccc(Nc2nc3ccccc3o2)cc1`: 80.4 µM; for `Cc1ccc(Nc2nc3ccccc3o2)cc1`: > 200 µM.
Same read-out and setting: the same measure for `FC(F)(F)c1cccc(Nc2nc3ccccc3o2)c1`: 120 µM; for `Cc1ccc(Nc2nc3ccccc3o2)c(C)c1`: > 200 µM.

By IC50 is commonly meant the midpoint of a concentration-inhibition curve. Low values mean higher potency, high ones lower potency. For orientation: Ki means a dissociation constant, usually derived from enzyme kinetics or from competition with a known ligand. A high value points to lower affinity.
